Measurements from paper PMC12495087 (ESMO Open, 2025).

Assay: phase I study BOS172738-01: safety and tolerability
Format: in vivo, human
In short: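 Patients received at least one dose of oral drug given once daily in 28-day cycles. Part A escalated 10–150 mg, by accelerated titration (dose doubling) and then 3+3 Fibonacci steps; part B used 75 mg. AEs were graded by CTCAE v4.03 from first dose to 31 days after last dose. DLTs counted in cycle 1. Missing causality was scored as related and missing grade as grade 3.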

[1] = any causality and grade, overall n = 117
[2] = overall total, n = 117, listed as BOS
[3] = part A, all dose levels, n = 67

Structure (SMILES): COc1cc2cc(-c3ccc(CC(=O)Nc4cc(C(C)(C)C(F)(F)F)no4)cn3)cnc2cc1OC [BOS172738]
- grade ≥3 TEAE of either hypertension or liver enzyme elevations (BOS172738-treated patients): 2%
- Any TEAE (all pooled 75 mg, n = 70): 70 (100) n (%)
- Any TEAE leading to BOS discontinuation (all pooled 75 mg, n = 70): 13 (19) n (%)
- Any TEAE leading to BOS dose interruption (all pooled 75 mg, n = 70): 46 (66) n (%)
- Any TEAE leading to BOS dose reduction (all pooled 75 mg, n = 70): 14 (20) n (%)
- Any TEAE leading to study discontinuation (all pooled 75 mg, n = 70): 9 (13) n (%)
- Any TEAE related to BOS leading to BOS discontinuation (all pooled 75 mg, n = 70): 6 (9) n (%)
- Any TEAE related to BOS leading to study discontinuation (all pooled 75 mg, n = 70): 2 (3) n (%)
- Any TEAE resulting in death (all pooled 75 mg, n = 70): 3 (4) n (%)
- Any TEAE, grade ≥3 (all pooled 75 mg, n = 70): 57 (81) n (%)
- Serious TEAEs related to BOS (all pooled 75 mg, n = 70): 4 (6) n (%)
- Serious TEAEs, any (all pooled 75 mg, n = 70): 35 (50) n (%)
- TEAE related to BOS, CTCAE grade ≥3: Anemia (all pooled 75 mg, n = 70): 4 (6) n (%)
- TEAE related to BOS, CTCAE grade ≥3: Asthenia (all pooled 75 mg, n = 70): 1 (1) n (%)
- TEAE related to BOS, CTCAE grade ≥3: Blood creatinine phosphokinase increased (all pooled 75 mg, n = 70): 14 (20) n (%)
- TEAE related to BOS, CTCAE grade ≥3: Diarrhea (all pooled 75 mg, n = 70): 1 (1) n (%)
- TEAE related to BOS, CTCAE grade ≥3: Hypophosphatemia (all pooled 75 mg, n = 70): 4 (6) n (%)
- TEAE related to BOS, CTCAE grade ≥3: Lymphopenia (all pooled 75 mg, n = 70): 2 (3) n (%)
- TEAE related to BOS, CTCAE grade ≥3: Muscular weakness (all pooled 75 mg, n = 70): 1 (1) n (%)
- TEAE related to BOS, CTCAE grade ≥3: Myositis (all pooled 75 mg, n = 70): 0 n (%)
- TEAE related to BOS, CTCAE grade ≥3: Neutropenia (all pooled 75 mg, n = 70): 2 (3) n (%)
- TEAE related to BOS, CTCAE grade ≥3: Neutrophil count decreased (all pooled 75 mg, n = 70): 9 (13) n (%)
- TEAE related to BOS, any (all pooled 75 mg, n = 70): 57 (81) n (%)
- TEAE related to BOS, grade ≥3 (all pooled 75 mg, n = 70): 34 (49) n (%)
- TEAE: anemia [1]: 46 (39%) n (%)
- TEAE: aspartate aminotransferase increased [1]: 48 (41%) n (%)
- TEAE: blood creatine phosphokinase increased [1]: 72 (62%) n (%)
- TEAE: constipation [1]: 30 (26%) n (%)
- TEAE: diarrhea [1]: 41 (35%) n (%)
- TEAE: dyspnea [1]: 34 (29%) n (%)
- TEAE: facial edema [1]: 31 (26%) n (%)
- TEAE: fatigue [1]: 33 (28%) n (%)
- TEAE: hypophosphatemia [1]: 31 (26%) n (%)
- treatment discontinued due to TEAEs (final data cut-off, 117 patients): 20%
- myositis leading to dose interruption (in total): 6%
- severity of BOS172738-related TEAEs (in vivo): mostly grade 1-2
- TEAE resulting in death: dyspnea (overall): 2%
- patients discontinued from the study due to BOS172738-related TEAEs (overall): 4%
- deaths considered related to BOS172738 (overall n = 117): None
- serious TEAE related to BOS172738: muscular weakness (overall n = 117): 3 (3%) n (%)
- serious TEAE related to BOS172738: myositis (overall n = 117): 2 (2%) n (%)
- serious TEAE: anemia (overall n = 117): 4 (3%) n (%)
- serious TEAE: dyspnea (overall n = 117): 8 (7%) n (%)
- serious TEAE: pneumonia (overall n = 117): 7 (6%) n (%)
- Any TEAE (overall total, n = 117): 117 (100) n (%)
- Any TEAE leading to BOS discontinuation (overall total, n = 117): 30 (26%) n (%)
- Any TEAE leading to BOS dose interruption (overall total, n = 117): 78 (67%) n (%)
- Any TEAE leading to study discontinuation (overall total, n = 117): 18 (15) n (%)
- Any TEAE related to BOS leading to BOS discontinuation (overall total, n = 117): 16 (14%) n (%)
- Any TEAE related to BOS leading to study discontinuation (overall total, n = 117): 5 (4) n (%)
- Any TEAE resulting in death (overall total, n = 117): 11 (9%) n (%)
- Any TEAE, grade ≥3 (overall total, n = 117): 98 (84%) n (%)
- Serious TEAEs related to BOS (overall total, n = 117): 16 (14%) n (%)
- Serious TEAEs, any (overall total, n = 117): 67 (57%) n (%)
- TEAE related to BOS, CTCAE grade ≥3: Anemia (overall total, n = 117): 10 (9%) n (%)
- TEAE related to BOS, CTCAE grade ≥3: Asthenia (overall total, n = 117): 2 (2) n (%)
- TEAE related to BOS, CTCAE grade ≥3: Blood creatinine phosphokinase increased (overall total, n = 117): 29 (25%) n (%)
- TEAE related to BOS, CTCAE grade ≥3: Diarrhea (overall total, n = 117): 3 (3) n (%)
- TEAE related to BOS, CTCAE grade ≥3: Hypophosphatemia (overall total, n = 117): 6 (5) n (%)
- TEAE related to BOS, CTCAE grade ≥3: Lymphopenia (overall total, n = 117): 3 (3) n (%)
- TEAE related to BOS, CTCAE grade ≥3: Muscular weakness (overall total, n = 117): 3 (3) n (%)
- TEAE related to BOS, CTCAE grade ≥3: Myositis (overall total, n = 117): 2 (2) n (%)
- TEAE related to BOS, CTCAE grade ≥3: Neutropenia (overall total, n = 117): 4 (3) n (%)
- TEAE related to BOS, CTCAE grade ≥3: Neutrophil count decreased (overall total, n = 117): 12 (10%) n (%)
- TEAE related to BOS, any (overall total, n = 117): 99 (85%) n (%)
- TEAE related to BOS, grade ≥3 (overall total, n = 117): 63 (54%) n (%)
- Any TEAE leading to BOS discontinuation [2]: 30 (26) n (%)
- Any TEAE leading to BOS dose interruption [2]: 78 (67) n (%)
- Any TEAE leading to BOS dose reduction [2]: 29 (25) n (%)
- Any TEAE related to BOS leading to BOS discontinuation [2]: 16 (14) n (%)
- Any TEAE resulting in death [2]: 11 (9) n (%)
- Any TEAE, grade ≥3 [2]: 98 (84) n (%)
- Serious TEAEs, any [2]: 67 (57) n (%)
- TEAE related to BOS, CTCAE grade ≥3: Anemia [2]: 10 (9) n (%)
- TEAE related to BOS, CTCAE grade ≥3: Blood creatinine phosphokinase increased [2]: 29 (25) n (%)
- TEAE related to BOS, CTCAE grade ≥3: Neutrophil count decreased [2]: 12 (10) n (%)
- TEAE related to BOS, any [2]: 99 (85) n (%)
- TEAE related to BOS, grade ≥3 [2]: 63 (54) n (%)
- DLT event (one patient) (part A, 75 mg cohort): blood creatine phosphokinase increased
- DLT event (one patient) (part A, 100 mg cohort): muscle weakness and blood creatine phosphokinase increased
- DLT event (one patient) (part A, 150 mg cohort): capillary leak syndrome
- maximum tolerated dose (MTD) (part A, 10-150 mg orally once daily): not reached
- patients with dose-limiting toxicities (part A, 10-150 mg orally once daily, cycle 1): three
- Any TEAE [3]: 67 (100) n (%)
- Any TEAE leading to BOS discontinuation [3]: 23 (34) n (%)
- Any TEAE leading to BOS dose interruption [3]: 45 (67) n (%)
- Any TEAE leading to BOS dose reduction [3]: 19 (28) n (%)
- Any TEAE leading to study discontinuation [3]: 11 (16) n (%)
- Any TEAE related to BOS leading to BOS discontinuation [3]: 14 (21) n (%)
- Any TEAE related to BOS leading to study discontinuation [3]: 4 (6) n (%)
- Any TEAE resulting in death [3]: 9 (13) n (%)
- Any TEAE, grade ≥3 [3]: 57 (85) n (%)
- Serious TEAEs related to BOS [3]: 12 (18) n (%)
- Serious TEAEs, any [3]: 39 (58) n (%)
- TEAE related to BOS, CTCAE grade ≥3: Anemia [3]: 7 (10) n (%)
- TEAE related to BOS, CTCAE grade ≥3: Asthenia [3]: 2 (3) n (%)
- TEAE related to BOS, CTCAE grade ≥3: Blood creatinine phosphokinase increased [3]: 19 (28) n (%)
- TEAE related to BOS, CTCAE grade ≥3: Diarrhea [3]: 3 (4) n (%)
- TEAE related to BOS, CTCAE grade ≥3: Hypophosphatemia [3]: 3 (4) n (%)
- TEAE related to BOS, CTCAE grade ≥3: Lymphopenia [3]: 1 (1) n (%)
- TEAE related to BOS, CTCAE grade ≥3: Muscular weakness [3]: 3 (4) n (%)
- TEAE related to BOS, CTCAE grade ≥3: Myositis [3]: 2 (3) n (%)
- TEAE related to BOS, CTCAE grade ≥3: Neutropenia [3]: 4 (6) n (%)
- TEAE related to BOS, CTCAE grade ≥3: Neutrophil count decreased [3]: 5 (7) n (%)
